These results are taken from ChEMBL document CHEMBL1129996, “1-Aryl-3,5-dihydro-4H-2,3-benzodiazepin-4-ones: novel AMPA receptor antagonists” (J Med Chem, 1997).

Series [1] is filed under the species Mus musculus. In words: Audiogenic seizures after concomitant treatment with Flumazenil (8.24 uM) in DBA / 2 mice clonic phase. The format is functional.
Series [2] is filed under the species Mus musculus. As to the kind of experiment: Pentylenetetrazole-induced seizures in Swiss mice after 45 min pretreatment at a dose range 10-150 uM / kg (95% confidence limits). The format is functional.
The subject of series [3] is Mus musculus. As to the kind of experiment: Anticonvulsant activity against the clonic seizures induced by icv injection of AMPA in DBA / 2 mice at a dose range of 10-200 uM / kg (95% confidence limits). The format is functional. Particulars: central.
Series [4] concerns Mus musculus. In words: Audiogenic seizures after pretreatment with Aniracetam in DBA / 2 mice tonic phase at a dose range of 10-200 uM/kg. The format is functional. The gist of the method: (§1)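 DBA/2 mice pretreated with aniracetam 50 nmol icv 60 min before auditory testing, with ip 2,3-benzodiazepine; audiogenic clonic and tonic phases scored; ED50 by Litchfield-Wilcoxon.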

Series [5] concerns Mus musculus. In words: Anticonvulsant activity against tonic phase of the audiogenic seizures in DBA / 2 mice 30 min after ip administration at a dose range 10-100 uM/kg. Particulars: 0.5 h. The format is functional. The gist of the method: (§2)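 Groups of 10 DBA/2 mice of either sex; drug ip (0.1 mL/10 g) as fresh solution in 50% DMSO/50% saline, 30 min before auditory stimulation (12-16 kHz, 109 dB, 60 s or until tonic extension) under perspex dome after 60 s habituation. Latency and incidence of wild running, clonic and tonic phases scored; ED50 (95% confidence limits) by Litchfield-Wilcoxon.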

The species entered for series [6] is Mus musculus. As to the kind of experiment: Audiogenic seizures after concomitant treatment with Flumazenil (24.72 uM) in DBA / 2 mice tonic phase. The format is functional.
In series [7] the test system is Mus musculus. As to the kind of experiment: Anticonvulsant activity against the maximal electroshock in Swiss mice after 45 minutes pretreatment at a dose range uM/kg. The format is functional. The gist of the method:
(§3)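 Swiss mice dosed ip in 50% DMSO/50% saline 45 min before ear-clip electroshock (50 mA, 20 ms pulses, 35 Hz, 400 ms). Protection = abolition of tonic hindlimb extension. Usually 4-5 doses with 8-10 mice each; ED50 (95% confidence limits) by Litchfield-Wilcoxon.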

The species entered for series [8] is Mus musculus. In words: Audiogenic seizures after concomitant treatment with Flumazenil (24.72 uM) in DBA / 2 mice clonic phase. The format is functional.
In series [9] the test system is Mus musculus. As to the kind of experiment: Anticonvulsant activity against the tonic seizures induced by icv injection of AMPA in DBA / 2 mice at a dose range of 10-200 uM/kg. The format is functional. Particulars: central.
The nature of series [10]: Motor toxicity in 50% of mice on locomotion assessed by Rotarod test following 30 min ip administration. The format is organism-based. The conditions noted are these: mouse, in vivo. In short, it runs like this:
(§4)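 Male Swiss mice (20-26 g, 48-54 days), groups of 10, trained on rotarod (3 cm, 8 rpm); tested 30 min after ip dosing. Impairment = failure to stay on for 2 min; TD50 (95% confidence limits) by Litchfield-Wilcoxon.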
Background: Falling from the rotarod earlier than controls is read as motor impairment.

Series [11] in a line: Relative lipophilicity of compound. The format is physicochemical. The conditions noted are these: reversed-phase TLC, acetone/water 2:1. In short, it runs like this:
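Reversed-phase TLC type lipophilicity: plates dried 105 °C 1 h, mobile phase acetone:water 2:1, 1 µL of 3 mg/mL CHCl3 solution spotted; five runs with varied positions, mean Rf converted as Rm = log[(1/Rf) - 1].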

Series [12] deals with Mus musculus. As to the kind of experiment: Anticonvulsant activity against clonic phase of the audiogenic seizures in DBA / 2 mice 30 min after ip administration at a dose range 10-100 uM/kg. Particulars: 0.5 h. The format is functional. In short, it runs like this:
as §2

Series [13] is described as follows: Therapeutic index it is the ratio between TD50 and ED50 (from the clonic phase of the audiogenic seizures). The conditions noted are these: read-out: TI. The gist of the method:
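Therapeutic index computed as rotarod TD50 divided by ED50 for the clonic phase of audiogenic seizures in DBA/2 mice.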

In series [14] the test system is Mus musculus. As to the kind of experiment: Audiogenic seizures after pretreatment with Aniracetam in DBA / 2 mice clonic phase at a dose range of 10-200 uM/kg. The format is functional. In short, it runs like this: as §1
The species named for series [15] is Mus musculus. In words: Audiogenic seizures after concomitant treatment with Flumazenil (8.24 uM) in DBA / 2 mice tonic phase. The format is functional.
Series [16] relates to Mus musculus. As to the kind of experiment: Anticonvulsant activity against tonic phase of the audiogenic seizures in DBA / 2 mice 30 min after ip administration at a dose range 10-66 uM/kg. Particulars: 0.5 h. The format is functional. In short, it runs like this:
as §2

Series [17] concerns Mus musculus. As to the kind of experiment: Anticonvulsant activity against clonic phase of the audiogenic seizures in DBA / 2 mice 30 min after ip administration at a dose range 10-66 uM/kg. The format is functional. Particulars: 0.5 h. In short, it runs like this: as §2
Series [18] concerns Mus musculus. In words: Anticonvulsant activity against clonic phase of the audiogenic seizures in DBA / 2 mice 30 min after ip administration at a dose range 33-133 uM/kg. The format is functional. The conditions noted are these: 0.5 h. The gist of the method:
as §2

For series [19], the system named is Mus musculus. As to the kind of experiment: Anticonvulsant activity against tonic phase of the audiogenic seizures in DBA / 2 mice 30 min after ip administration at a dose range 33-133 uM/kg. The format is functional. The conditions noted are these: 0.5 h. The gist of the method: as §2
The test system of series [20] is Mus musculus. In words: Anticonvulsant activity against clonic phase of the audiogenic seizures in DBA / 2 mice 30 min after ip administration at a dose range 33-200 uM/kg. The format is functional. Particulars: 0.5 h. In short, it runs like this: as §2
Series [21] relates to Mus musculus. In words: Anticonvulsant activity against the maximal electroshock in Swiss mice after 45 minutes pretreatment at a dose range 33-200 uM/kg. The format is functional. The gist of the method:
as §3
A general note: The maximal electroshock test induces tonic seizures with an electrical stimulus.

Series [22] relates to Mus musculus. In words: Pentylenetetrazole-induced seizures in Swiss mice after 45 min pretreatment at a dose range 33-200 uM/kg. The format is functional.
For series [23], the system named is Mus musculus. As to the kind of experiment: Anticonvulsant activity against tonic phase of the audiogenic seizures in DBA / 2 mice 30 min after ip administration at a dose range 33-200 uM/kg. The format is functional. The conditions noted are these: 0.5 h. The gist of the method: as §2
The test system of series [24] is Mus musculus. As to the kind of experiment: Anticonvulsant activity against tonic phase of the audiogenic seizures in DBA / 2 mice 30 min after ip administration at a dose range 10-120 uM/kg. The format is functional. Particulars: 0.5 h. In short, it runs like this: as §2
A short description of series [25]: Motor toxicity in 50% of mice on locomotion assessed by Rotarod test following 30 min ip administration (95% confidence limits). The format is organism-based. Particulars: mouse, in vivo. The gist of the method: as §4
The subject of series [26] is Mus musculus. In words: Anticonvulsant activity against the maximal electroshock in Swiss mice after 45 minutes pretreatment at a dose range 10-150 uM/kg. The format is functional. The gist of the method:
as §3

The subject of series [27] is Mus musculus. As to the kind of experiment: Anticonvulsant activity against clonic phase of the audiogenic seizures in DBA / 2 mice 30 min after ip administration at a dose range 10-120 uM/kg. The format is functional. The conditions noted are these: 0.5 h. The gist of the method: as §2
For series [28], the system named is Mus musculus. In words: Anticonvulsant activity against tonic phase of the audiogenic seizures in DBA / 2 mice 30 min after ip administration at a dose range 33-66 uM/kg. The format is functional. Particulars: 0.5 h. In short, it runs like this:
as §2

Series [29] deals with Mus musculus. As to the kind of experiment: Anticonvulsant activity against clonic phase of the audiogenic seizures in DBA / 2 mice 30 min after ip administration at a dose range 33-66 uM/kg. The format is functional. The conditions noted are these: 0.5 h. In short, it runs like this: as §2

Each structure is given as a SMILES string. Values joined by “and” are separate entries in the source; they are usually repeats but may differ in a detail not shown here. Equal entries are not always repeated. Where only a bound is given, the exact number is not on record here.

For `COc1cc2c(cc1OC)C(c1ccc(N)cc1)=NN(C)C(=O)C2`, the median effective dose (ED50) is 51.2 µmol/kg in series [1]; 70.8 µmol/kg in series [2]; 72.1 µmol/kg in [3]; 112 µmol/kg in series [4]; 43.7 µmol/kg and 14.2 mg/kg in series [5]; 32.2 µmol/kg in series [6]. Further, the ED50 is 57.2 µmol/kg in series [7]; 45.9 µmol/kg in series [8]; 62.4 µmol/kg in series [9]; 50.2 µmol/kg and 16.3 mg/kg in series [12]; 141 µmol/kg in series [14]; 38.5 µmol/kg in series [15]. Moreover, in [10], the TD50 at 0.5 h is 159 µmol/kg. Moreover, in series [11], the Rm is -0.374. Also, in series [13], the therapeutic index (TD50/ED50) came out at 3.2.

Consider `COc1cc2c(cc1OC)C(c1cccc(N)c1)=NN(C)C(=O)C2`, for which the ED50 in [16] was 30.6 µmol/kg and 9.94 mg/kg; in series [17], 36.8 µmol/kg and 11.9 mg/kg. This molecule also gave a Rm in series [11] of -0.327.

Turning to `COc1ccc2c(c1)CC(=O)N(C)N=C2c1ccccc1`, the ED50 in series [18] was 117 µmol/kg and 32.8 mg/kg; in series [19], 99.1 µmol/kg and 27.8 mg/kg. The Rm in series [11] amounted to 0.189.

On to `COc1ccc2c(c1)CC(=O)NN=C2c1ccccc1`, for which the 50% effective dose (ED50) is 75.5 µmol/kg and 20 mg/kg in series [20]; 73.4 µmol/kg in series [21]; 98.2 µmol/kg in [22]; 64.8 µmol/kg and 17.2 mg/kg in [23]. In addition, the TD50 at 0.5 h in [10] is 197 µmol/kg. In addition, the Rm in series [11] is listed as -0.052. Also, the therapeutic index (TD50/ED50) in [13] was 2.6.

For the molecule `COc1cc2c(cc1OC)C(c1ccc(N(C(C)=O)C(C)=O)cc1)=NN(C(C)=O)C(=O)C2`, the ED50 in series [5] was 43.9 µmol/kg and 19.2 mg/kg; in series [12], 56.8 µmol/kg and 24.8 mg/kg. This molecule also came in with a Rm in series [11] of -0.673.

As for `COc1cc2c(cc1OC)C(c1ccc([N+](=O)[O-])cc1)=NNC(=O)C2`, the median effective dose (ED50) in series [2] is more than 150 µmol/kg; in series [24] it was > 120 µmol/kg and > 44 mg/kg; in [26] it was more than 150 µmol/kg; in [27] it was > 120 µmol/kg and > 44 mg/kg. In addition, in series [25], the TD50 at 0.5 h is more than 150 µmol/kg. This molecule also gave a Rm in [11] of -0.096.

For `COc1cc2c(cc1OC)C(c1ccccc1)=NN(C(C)=O)C(=O)C2`, the 50% effective dose (ED50) in [5] is 72.1 µmol/kg and 24.4 mg/kg; in series [12], 101 µmol/kg and 33.3 mg/kg. Further, in series [10], the TD50 at 0.5 h is 181 µmol/kg. The same molecule gave a Rm in series [11] of -0.052. Further, in series [13], the therapeutic index (TD50/ED50) turned out to be 1.8.

As for `COc1cc2c(cc1OC)C(c1ccc(Cl)cc1)=NN(C)C(=O)C2`, the ED50 was 38.6 µmol/kg and 13.3 mg/kg in series [28]; 41.2 µmol/kg and 14.2 mg/kg in [29]. The molecule also returned a Rm in [11] of 0.25.

`COc1cc2c(cc1OC)C(c1cccc([N+](=O)[O-])c1)=NN(C)C(=O)C2`: the median effective dose (ED50) in series [24] is > 120 µmol/kg and > 44 mg/kg; in series [27], > 120 µmol/kg and > 44 mg/kg. For the same molecule, the Rm in series [11] was determined as 0.052.

The ED50 is the dose that gives a 50% effect, or the effect in half of the subjects. By TD50 is commonly meant the 50% point of the dose-response relation for the toxic effect studied. Low readings indicate harm at a small dose, high ones harm only at a large dose.
